One series concerns C. albicans (ATCC 90028). The series can be described thus: In vitro anticandidal activity, broth dilution. The conditions noted are these: Candida albicans, ATCC90028, 24 h, read-out: IC50 ± S.D, C. albicans. Format: cell-based. In outline:
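Broth dilution followed the NCCLS protocol. Test compound in DMSO was diluted in PBS, then tested at 1000 to 7.8 μg mL−1 in SD broth with about 2.5 × 10^3 cells per mL in 96-well plates. Plates were shaken 24 h at 30 °C, 150 rpm, and read at OD580. IC50 was the concentration halving absorbance versus untreated cells, taken from a log10 concentration versus % inhibition plot. Triplicates were run on separate occasions, with fluconazole as positive control.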

The next series relates to C. tropicalis (ATCC 750). The series can be described thus: In vitro anticandidal activity, broth dilution. The conditions noted are these: ATCC 750, 24 h, OD 580 nm. Format: cell-based, Candida tropicalis.
Another series is described as follows: Hemolytic assay. The class given is cell-based. The conditions noted are these: human, human red blood cells (erythrocyte suspension in PBS). An outline of the steps:
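Fresh human blood was collected in EDTA and spun 10 min at 2000 rpm. Erythrocytes were washed three times in PBS and made to a 10% (v/v) suspension, then diluted 1:10. Equal volumes of cells and test compound dilution series in PBS were incubated in triplicate for 1 h at 37 °C and re-centrifuged. Supernatant A450 was expressed relative to buffer (0%) and 1% Triton X-100 (100% lysis). Fluconazole was the reference.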

Series [1] deals with human embryonic kidney (HEK-293) cells. The series can be described thus: Cytotoxicity by MTT assay. The conditions noted are these: HEK-293, 100 μg mL^−1, 24 h. Format: cell-based. In outline: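 HEK-293 cells grown as monolayers in DMEM with 10% FBS, penicillin and streptomycin, 37 °C, 5% CO2, at most 30 passages. Seeded at about 8 × 10^3 cells per well, 24 h before dosing. Test compound (DMSO stock diluted in PBS) given at 10–200 μg mL−1 for 24 h at 37 °C. Serum-free medium, then MTT (5 mg mL−1 in PBS), 4 h. Formazan dissolved in DMSO, A570 read. Triplicate; viability relative to untreated cells.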

The subject of a further series is C. albicans. The series is described as follows: Growth curve studies. The class given is cell-based, Candida albicans. In outline:
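C. albicans revived on SD agar and pre-grown 16 h at 30 °C in SD broth. About 2 × 10^3 cells per mL were inoculated into 50 mL SD medium containing test compound at 2MIC, MIC or MIC/2, then shaken at 30 °C, 160 rpm. Fluconazole at 31.25 μg mL−1 and untreated cells served as controls. OD600 was read on 1 mL aliquots every 2 h from 0 to 24 h.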

Series [2] concerns ergosterol content in C. albicans ATCC 90028. The series is described as follows: Sterol estimation assay. The conditions noted are these: vs untreated cells. The class given is cell-based, Candida albicans.

Data on four compounds can be found in publication PMC9090800 (RSC Advances, 2018).

SMILES strings stand for the structures. In brackets after ≈: the same amount, converted by molar mass.

As for `CCOC(=O)c1nc2ccccc2c(=O)n1Cc1cn(-c2cccc(Cl)c2)nn1` [Compound 5g, Ethyl 3-((1-(3-chlorophenyl)-1H-1,2,3-triazol-4-yl)methyl)-4-oxo-3,4-dihydroquinazoline-2-carboxylate], in the series on C. albicans (ATCC 90028), the IC50 came to 65.6 ± 3.2 µg/mL (≈ 160 µM). In addition, the “IC50 ± S.D, C. tropicalis” value with C. tropicalis (ATCC 750) amounted to 28.2 ± 2.2 µg/mL (≈ 68.8 µM). This compound also returned a hemolysis at 1 h, 1000 μg mL^−1 in “Hemolytic assay” below 20%. Also, the “cell viability (MTT)” value in series [1] is “no significant decrease in cell viability”.
On to `CCOC(=O)c1nc2ccccc2c(=O)n1Cc1cn(-c2ccc(C)cc2)nn1` [Compound 5n, Ethyl 4-oxo-3-((1-p-tolyl-1H-1,2,3-triazol-4-yl)methyl)-3,4-dihydroquinazoline-2-carboxylate], for which the “growth of Candida cells” value with C. albicans (2MIC and MIC, 24 h) is “did not show any significant growth”. Also, in the series on C. albicans (no significant growth after 24 h at higher concentrations), the nature of inhibition entry was “fungicidal”. Moreover, the “time after which growth was observed” value with C. albicans (sub-MIC (MIC/2), standard C. albicans strain) is listed as 7 h. Also, in the series on C. albicans (ATCC 90028), the IC50 was 14.6 ± 2.1 µg/mL (≈ 37.5 µM). Also, the “decrease in ergosterol content” value in series [2] (2MIC (500 μg mL^−1)) is given as 57%; in series [2] (MIC (250 μg mL^−1)), 55%; in series [2] (MIC/2 (125 μg mL^−1)), 48%. In “Hemolytic assay”, the hemolysis at 1 h, 1000 μg mL^−1 is 41.2%. In series [1], the “cell viability (MTT)” value is reported as “no significant decrease in cell viability”.
On to `COc1ccccc1-n1cc(Cn2c(C(=O)O)nc3ccccc3c2=O)nn1` [Compound 6e, 3-((1-(2-Methoxyphenyl)-1H-1,2,3-triazol-4-yl)methyl)-4-oxo-3,4-dihydroquinazoline-2-carboxylic acid], for which the IC50 with C. albicans (ATCC 90028) turned out to be 48.2 ± 3.2 µg/mL (≈ 128 µM). For the same compound, in “Hemolytic assay”, the hemolysis at 1 h, 1000 μg mL^−1 was below 20%. The “cell viability (MTT)” value in series [1] is “no significant decrease in cell viability”.
In the case of `Cc1ccc(-n2cc(Cn3c(C(=O)O)nc4ccccc4c3=O)nn2)cc1` [Compound 6n, 4-Oxo-3-((1-p-tolyl-1H-1,2,3-triazol-4-yl)methyl)-3,4-dihydroquinazoline-2-carboxylic acid], the IC50 in the series on C. albicans (ATCC 90028) stood at 87 ± 4 µg/mL (≈ 241 µM). The hemolysis at 1 h, 1000 μg mL^−1 in the series “Hemolytic assay” is below 20%. In addition, in series [1], the “cell viability (MTT)” value is on record as “no significant decrease in cell viability”.
